In PMC9179932 (Nature chemical biology, 2022):
Like-named read-outs stand apart in the source and are kept apart here. Peptide text beside a SMILES is read from it.

Key:
[1] = tested on: N/TERT-1 keratinocytes; experiment: NLRP1 inflammasome activation in N/TERT-1 keratinocytes; type: cell-based, human; details: XP-OMes 1 mM, VbP 10 μM, CQ31 10 μM, 16 h
Procedure, shortened: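 N/TERT-1 immortalised keratinocytes seeded at 1×10^5 cells per well in 12-well plates, grown to 70% confluence, then treated with test compound for 16 h. Supernatants assayed for LDH activity with a commercial cytotoxicity kit; inflammasome readouts such as IL-18 processing assessed by immunoblotting.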

[2] = tested on: RAW264.7 cells; experiment: Pyroptosis in RAW264.7 macrophages; type: cell-based, mouse; details: 24 h; for pyroptosis at fivefold higher concentration: 5 mM, CTF and CTG
[3] = tested on: resting primary T cells; experiment: Pyroptosis in resting primary T cells; type: cell-based, human; details: for GSDMD cleavage in resting T cells: 1 mM, 18 h
Procedure, shortened: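 Primary resting human CD3+ T cells (>90% purity) are thawed in RPMI/10% FBS and cultured with IL-2 30 U ml−1. Cells are treated with 1 mM for 18 h or 10 μM for 24 h. Analysis is by immunoblot for pyroptotic and apoptotic markers, with CTG viability after 24 h. Results are representative of two independent experiments.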

[4] = tested on: MV4;11 cells; experiment: MV4; type: cell-based; details: 1 mM; for lytic cell death / cytotoxicity in MV4;11 cells: PI uptake, CTG, CTF; for pyroptosis in PEPD−/− knockout cells / activity in control cells: 14 h
[5] = tested on: MV4;11 cells; experiment: MV4; type: cell-based, human; details: for PI uptake, GSDMD cleavage and LDH release in knockout cells: CASP1−/− and CARD8−/− MV4;11; for LDH release and GSDMD cleavage in PEPD−/− vs control cells: PEPD−/− MV4;11, 1 mM; for LDH release and GSDMD cleavage in PEPD−/− vs control cells / effect on CQ31-induced cell death / effect on VP-OMe- and IP-OMe-induced LDH release and GSDMD cleavage: 6 h; for LDH release and GSDMD cleavage / effect on CQ31-induced cell death: WT MV4;11; for LDH release and GSDMD cleavage: XP-OMes 1 mM, VbP 2 μM, 14 h; for effect on CQ31-induced cell death: CQ31 10 μM; for effect on CQ31-induced cell death / effect on VP-OMe- and IP-OMe-induced LDH release and GSDMD cleavage: bortezomib 1 μM, VX-765 50 μM; for effect on VP-OMe- and IP-OMe-induced LDH release and GSDMD cleavage: pretreatment
Procedure, shortened: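 MV4;11 cells (WT or knockouts) are plated at 5×10^5 per well. Treatments: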

[6] = tested on: THP-1 cells; experiment: THP-1 LDH release and GSDMD cleavage immunoblot; type: cell-based, human; details: for PI uptake, GSDMD cleavage and LDH release in knockout cells: CASP1−/− and CARD8−/− THP-1; for additional pyroptosis in DPP8/9−/− THP-1 cells: LDH release, GSDMD cleavage, CTG and CTF; for LDH release and GSDMD cleavage: WT THP-1, XP-OMes 1 mM, VbP 2 μM, 24 h
[7] = target: recombinant DPP9 (Homo sapiens, UniProt Q86TI2); experiment: AP-AMC-based DPP9 substrate assay; type: biochemical; details: for effect of esterification on DPP9 inhibition: methyl ester vs free dipeptide
recombinant DPP9, sequence (Q86TI2 whole entry, species assumed): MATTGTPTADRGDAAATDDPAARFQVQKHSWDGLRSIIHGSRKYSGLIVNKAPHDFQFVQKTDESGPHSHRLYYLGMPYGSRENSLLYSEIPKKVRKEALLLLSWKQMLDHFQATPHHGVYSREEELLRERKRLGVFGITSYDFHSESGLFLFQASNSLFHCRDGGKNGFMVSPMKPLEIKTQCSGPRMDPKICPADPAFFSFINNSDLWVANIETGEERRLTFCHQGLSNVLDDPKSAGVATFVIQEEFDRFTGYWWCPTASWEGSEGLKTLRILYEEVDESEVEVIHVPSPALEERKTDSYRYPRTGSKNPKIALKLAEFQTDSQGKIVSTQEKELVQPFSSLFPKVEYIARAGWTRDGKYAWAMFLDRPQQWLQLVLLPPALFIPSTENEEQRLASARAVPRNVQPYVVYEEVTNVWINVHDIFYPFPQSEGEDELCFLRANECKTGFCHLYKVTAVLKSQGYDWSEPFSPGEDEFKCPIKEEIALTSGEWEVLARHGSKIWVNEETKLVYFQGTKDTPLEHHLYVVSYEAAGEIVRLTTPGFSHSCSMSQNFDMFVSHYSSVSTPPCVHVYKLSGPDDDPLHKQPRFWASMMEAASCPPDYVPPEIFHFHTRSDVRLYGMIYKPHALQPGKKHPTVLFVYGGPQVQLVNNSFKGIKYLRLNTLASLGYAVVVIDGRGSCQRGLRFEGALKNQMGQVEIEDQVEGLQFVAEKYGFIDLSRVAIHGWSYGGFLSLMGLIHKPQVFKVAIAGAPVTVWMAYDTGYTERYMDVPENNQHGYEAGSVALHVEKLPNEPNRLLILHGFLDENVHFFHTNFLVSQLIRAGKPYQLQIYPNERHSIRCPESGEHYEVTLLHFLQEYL
Procedure, shortened: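 Recombinant DPP9 (1 nM) is dispensed into 384-well plates and test compound is added by pintool over a concentration series. Reaction starts with 25 μM AP-AMC. Cleavage is read as rising fluorescence (ex/em 380/460 nm) at 25 °C for 30 min.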

[8] = tested on: VbP-sensitive cell lines, including THP-1 cells; experiment: Viability of VbP-sensitive AML cancer cell lines; type: cell-based, human; details: 24 h, CTG
Procedure, shortened: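 Cell lines grown in RPMI/10% FBS are seeded at 2,000 cells per well in 384-well plates (25 μl). Test compound is pinned in at multiple concentrations and incubated 24 h at 37 °C, 5% CO2. CellTiter-Glo is added, plates are shaken 2 min and held 10 min at 25 °C, and luminescence is read.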

[9] = target: NLRP1–DPP9 interaction (Homo sapiens, UniProt Q86TI2); experiment: DPP9 displacement from FLAG-NLRP1 on anti-FLAG beads; type: binding; details: VbP 10 μM; VP dipeptide 0.5, 5 mM; CQ31, CQ04 10 μM
NLRP1–DPP9 interaction, sequence (Q86TI2 whole entry): as the sequence (Q86TI2 whole entry, species assumed) above

[10] = tested on: J774.1 macrophages; experiment: Pyroptosis in J774.1 macrophages; type: cell-based, mouse; details: VbP 2 μM, 24 h
Procedure, shortened: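 J774.1 cells are grown in RPMI/10% FBS, plated at 5×10^5 per well and treated 24 h (VbP 2 μM). Supernatant LDH is measured relative to Triton X-100 lysis (n = 3). For the dose series, 2,000 cells per well in 384-well plates get compound by pintool. CTF fluorescence is read after 30 min, then CTG luminescence after 2 min shaking and 10 min at 25 °C (n = 6).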

[11] = tested on: human NLRP1 inflammasome; experiment: Reconstituted human NLRP1 inflammasome in HEK 293T cells; type: cell-based; details: XP-OMes 1 mM, VbP 10 μM, CQ31 10 μM, 24 h
Procedure, shortened: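 For ASC specks, HEK 293T cells (2.5×10^5 per well) are transfected with 10 ng FLAG-NLRP1, 5 ng V5-GFP-ASC and 985 ng RFP plasmid and allowed 24 h expression. They are treated 24 h, Hoechst-stained, and the % of cells with specks is scored by microscopy. For GSDMD cleavage, HEK 293T cells stably expressing CASP1/GSDMD get 0.02 μg NLRP1 and 0.01 μg ASC (2.0 μg total DNA), are treated 16–20 h later for 24 h, and are immunoblotted.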

## CC[C@H](C)[C@H](N)C(=O)N1CCC[C@H]1C(=O)OC [IP-OMe] (H-Ile-Pro-OMe)
[1]
  NLRP1 inflammasome activation (LDH release, IL-18 cleavage and release): did not induce NLRP1 inflammasome activation
[2]
  pyroptosis at fivefold higher concentration: failed to trigger pyroptosis
[3]
  GSDMD cleavage in resting T cells: induced GSDMD cleavage
[4]
  lytic cell death / cytotoxicity in MV4;11 cells: cytotoxic
[5]
  PI uptake, GSDMD cleavage and LDH release in knockout cells: lack of PI uptake, GSDMD cleavage and LDH release
  LDH release and GSDMD cleavage in PEPD−/− vs control cells: induced more LDH release and GSDMD cleavage
  LDH release and GSDMD cleavage: induced the release of intracellular lactate dehydrogenase (LDH) and GSDMD cleavage
[6]
  PI uptake, GSDMD cleavage and LDH release in knockout cells: lack of PI uptake, GSDMD cleavage and LDH release
  additional pyroptosis in DPP8/9−/− THP-1 cells: did not induce any additional pyroptosis
  LDH release and GSDMD cleavage: induced the release of intracellular lactate dehydrogenase (LDH) and GSDMD cleavage
[7]
  effect of esterification on DPP9 inhibition: did not impact DPP9 inhibition

## CCC(C)C(N)C(=O)N1CCCC1C(=O)O (stereo not drawn) [Ile-Pro, reference compound] (H-Ile-Pro-OH; configuration not given here)
[4]
  lytic cell death / cytotoxicity in MV4;11 cells: did not induce lytic cell death
[7]
  IC50: 10 to 15 µM

## COC(=O)[C@@H]1CCCN1C(=O)[C@@H](N)CC(C)C [LP-OMe] (H-Leu-Pro-OMe)
[4]
  pyroptosis in PEPD−/− knockout cells: induced pyroptosis
  activity in control cells: inactive in control cells

## COC(=O)[C@@H]1CCCN1C(=O)[C@@H](N)CCSC [MP-OMe] (H-Met-Pro-OMe)
[4]
  pyroptosis in PEPD−/− knockout cells: induced pyroptosis
  activity in control cells: inactive in control cells

## COC(=O)[C@@H]1CCCN1C(=O)[C@@H]1CCCN1 [PP-OMe] (H-Pro-Pro-OMe)
[4]
  pyroptosis in PEPD−/− knockout cells: induced pyroptosis
  activity in control cells: inactive in control cells

## COC(=O)[C@@H]1CCCN1C(=O)[C@@H](N)C(C)C [VP-OMe] (H-Val-Pro-OMe)
[1]
  NLRP1 inflammasome activation (LDH release, IL-18 cleavage and release): did not induce NLRP1 inflammasome activation
[2]
  pyroptosis at fivefold higher concentration: failed to trigger pyroptosis
[3]
  GSDMD cleavage in resting T cells: induced GSDMD cleavage
[4]
  lytic cell death / cytotoxicity in MV4;11 cells: cytotoxic
[5]
  PI uptake, GSDMD cleavage and LDH release in knockout cells: lack of PI uptake, GSDMD cleavage and LDH release
  LDH release and GSDMD cleavage in PEPD−/− vs control cells: induced more LDH release and GSDMD cleavage
  LDH release and GSDMD cleavage: induced the release of intracellular lactate dehydrogenase (LDH) and GSDMD cleavage
[6]
  PI uptake, GSDMD cleavage and LDH release in knockout cells: lack of PI uptake, GSDMD cleavage and LDH release
  additional pyroptosis in DPP8/9−/− THP-1 cells: did not induce any additional pyroptosis
  LDH release and GSDMD cleavage: induced the release of intracellular lactate dehydrogenase (LDH) and GSDMD cleavage
[7]
  effect of esterification on DPP9 inhibition: did not impact DPP9 inhibition
[8]
  concentration inducing cell death: < 5 mM

## CCO[C@@H]1OC(=O)C[C@@H]1NC(=O)[C@@H]1CCCN1C(=O)[C@@H](NC(=O)c1ccc(N)c(Cl)c1)C(C)(C)C [VX-765, reference compound]
[5]
  effect on CQ31-induced cell death: blocked CQ31-induced cell death
  effect on VP-OMe- and IP-OMe-induced LDH release and GSDMD cleavage: completely blocked

## CC(C)[C@H](N)C(=O)N1CCC[C@H]1C(=O)O [Val-Pro, reference compound] (H-Val-Pro-OH)
[9]
  disruption of NLRP1–DPP9 interaction (DPP9 elution): had no impact on the NLRP1 ternary complex
[4]
  lytic cell death / cytotoxicity in MV4;11 cells: did not induce lytic cell death
[7]; read-out: IC50, DPP9 inhibition, Ala-Pro-aminomethylcoumarin (AP-AMC) substrate
  IC50: 10 to 15 µM

## CC(C)[C@H](N)C(=O)N1CCC[C@H]1B(O)O [VbP, Val-boroPro, reference compound]
[10]
  activation of mNLRP1B1 (LDH release): activated mouse NLRP1B allele 1
[1]
  NLRP1 inflammasome activation (LDH release, IL-18 cleavage and release): induced LDH release as well as IL-18 cleavage and release
[2]; VbP 2 μM
  activation of mNLRP1B1 (LDH release, GSDMD cleavage): activated mouse NLRP1B allele 1
[11]
  ASC speck formation: triggered the formation of ASC specks
[3]; 10 μM, 24 h
  pyroptosis in resting primary T cells: induced pyroptosis
[5]
  LDH release and GSDMD cleavage: induced the release of intracellular lactate dehydrogenase (LDH) and GSDMD cleavage
[6]
  additional pyroptosis in DPP8/9−/− THP-1 cells: did not induce any additional pyroptosis
  LDH release and GSDMD cleavage: induced the release of intracellular lactate dehydrogenase (LDH) and GSDMD cleavage

## CC(C)C[C@H](NC(=O)[C@H](Cc1ccccc1)NC(=O)c1cnccn1)B(O)O [bortezomib, reference compound]
[5]
  apoptosis (PARP cleavage): caused considerable apoptosis
  effect on CQ31-induced cell death: blocked CQ31-induced cell death
  effect on VP-OMe- and IP-OMe-induced LDH release and GSDMD cleavage: completely blocked
